Residue numbers refer to the chain shown, from its start. Where two headings read alike, the source gives them in different places.
What was measured:
HCN2 channel = details: cited from earlier work
HCN2 C-terminus = details: 10 and 25 µM HCN2 C-terminus, very high ligand levels; ref Ng et al., 2016; cited from earlier work
I630A HCN2 C-terminus = biological target: T1, I630A HCN2 C-terminus (Mus musculus, UniProt O88703, I630A); assay: ITC binding to I630A HCN2 C-terminus; details: for Kd: two-site model, mean ± SEM
T1 sequence (O88703 443-645 I630A): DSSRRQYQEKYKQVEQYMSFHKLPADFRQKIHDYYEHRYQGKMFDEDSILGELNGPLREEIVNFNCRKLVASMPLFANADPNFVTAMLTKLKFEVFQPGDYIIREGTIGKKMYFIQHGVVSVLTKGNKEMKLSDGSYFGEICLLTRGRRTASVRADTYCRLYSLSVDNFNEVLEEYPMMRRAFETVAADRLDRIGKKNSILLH
Procedure, shortened: (§1)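 HCN2 C-linker/CNBD point mutant (residues 443–645) expressed from an HMT-tagged pET28 vector in Rosetta DE3 pLacI cells, induced 4 h. […] Integrated heats fitted to a one- or two-site independent binding model; ≥3 replicates.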

K638A HCN2 C-terminus = biological target: T2, K638A HCN2 C-terminus (Mus musculus, UniProt O88703, K638A); assay: ITC binding to K638A HCN2 C-terminus
T2 sequence (O88703 443-645 K638A): T1 sequence (O88703 443-645 I630A) with A188I, K196A
Procedure, shortened: as §1

T592A HCN2 C-terminus = biological target: T3, T592A HCN2 C-terminus (Mus musculus, UniProt O88703, T592A); assay: ITC binding to T592A HCN2 C-terminus
T3 sequence (O88703 443-645 T592A): T1 sequence (O88703 443-645 I630A) with T150A, A188I
Procedure, shortened: as §1

[1] = biological target: T4, wild-type HCN2 C-terminus (Mus musculus, UniProt O88703); assay: ITC binding to wild-type HCN2 C-terminus; details: for n: Wild type, mean ± SEM
T4 sequence (O88703 443-645): T1 sequence (O88703 443-645 I630A) with A188I

[2] = biological target: T5, R632A-HMT HCN2 C-linker/CNBD (Mus musculus, UniProt O88703, R632A); assay: ITC binding to R632A-HMT protein; details: two trials
T5 sequence (O88703 443-645 R632A): T1 sequence (O88703 443-645 I630A) with A188I, R190A

D634A HCN2 C-terminus = biological target: T6, D634A HCN2 C-terminus (Mus musculus, UniProt O88703, D634A); assay: ITC binding to D634A HCN2 C-terminus; details: for Kd: two-site model, mean ± SEM
T6 sequence (O88703 443-645 D634A): T1 sequence (O88703 443-645 I630A) with A188I, D192A
Procedure, shortened: as §1

I636A HCN2 C-terminus = biological target: T7, I636A HCN2 C-terminus (Mus musculus, UniProt O88703, I636A); assay: ITC binding to I636A HCN2 C-terminus
T7 sequence (O88703 443-645 I636A): T1 sequence (O88703 443-645 I630A) with A188I, I194A

I636D HCN2 C-terminus = biological target: T8, I636D HCN2 C-terminus (Mus musculus, UniProt O88703, I636D); assay: ITC binding to I636D HCN2 C-terminus
T8 sequence (O88703 443-645 I636D): T1 sequence (O88703 443-645 I630A) with A188I, I194D

R591A HCN2 C-terminus = biological target: T9, R591A HCN2 C-terminus (Mus musculus, UniProt O88703, R591A); assay: ITC binding to R591A HCN2 C-terminus
T9 sequence (O88703 443-645 R591A): T1 sequence (O88703 443-645 I630A) with R149A, A188I
Procedure, shortened: as §1

L633A HCN2 C-terminus = biological target: T10, L633A HCN2 C-terminus (Mus musculus, UniProt O88703, L633A); assay: ITC binding to L633A HCN2 C-terminus
T10 sequence (O88703 443-645 L633A): T1 sequence (O88703 443-645 I630A) with A188I, L191A
Procedure, shortened: as §1

D631A HCN2 C-terminus = biological target: T11, D631A HCN2 C-terminus (Mus musculus, UniProt O88703, D631A); assay: ITC binding to D631A HCN2 C-terminus; details: for Kd: two-site model, mean ± SEM
T11 sequence (O88703 443-645 D631A): T1 sequence (O88703 443-645 I630A) with A188I, D189A

[3] = biological target: T4, wild-type HCN2 C-terminus; details: previously found; ref Ng et al., 2016; cited from earlier work
R635A HCN2 C-terminus = biological target: T12, R635A HCN2 C-terminus (Mus musculus, UniProt O88703, R635A); assay: ITC binding to R635A HCN2 C-terminus; details: stoichiometry, single-site model, four trials, three from Ng et al., 2016
T12 sequence (O88703 443-645 R635A): T1 sequence (O88703 443-645 I630A) with A188I, R193A

[4] = stoichiometry of high-affinity event
[5] = stoichiometry of low-affinity event
[6] = slope of ΔH at 10°C and 25°C, data of Chow et al., 2012
[7] = single-site independent binding model, mean ± SEM
[8] = stoichiometry, single-site model
[9] = single-site independent binding model, mean ± SEM, c value <1
[10] = high-affinity event, two-site model, mean ± SEM
[11] = low-affinity event, two-site model, mean ± SEM
[12] = read-out: Kd Site 1, model input from ITC
[13] = read-out: Kd Site 2, model input from ITC
[14] = read-out: Kd Site 3, model input from ITC
[15] = read-out: Kd Site 4, model input from ITC

## Nc1ccn([C@@H]2O[C@@H]3COP(=O)(O)O[C@H]3[C@H]2O)c(=O)n1 [cCMP]
HCN2 channel
  agonist type: partial agonist
HCN2 C-terminus
  promotion of tetramerization: not able to promote tetramerization

## O=c1[nH]cnc2c1ncn2[C@@H]1O[C@@H]2COP(=O)(O)O[C@H]2[C@H]1O [cIMP]
HCN2 channel
  agonist type: partial agonist
HCN2 C-terminus
  promotion of tetramerization: not able to promote tetramerization

## cAMP
I630A HCN2 C-terminus; [4]
  n: 0.28± 0.03
I630A HCN2 C-terminus; [5]
  n: 0.69 ± 0.07
K638A HCN2 C-terminus; [4]
  n: 0.38 ± 0.04
K638A HCN2 C-terminus; [5]
  n: 0.50 ± 0.03
T592A HCN2 C-terminus; [4]
  n: 0.23 ± 0.01
T592A HCN2 C-terminus; [5]
  n: 0.56 ± 0.06
[1]; [4]
  n: 0.33 ± 0.02
[1]; [5]
  n: 0.66 ± 0.09
[1]; [6]
  ΔCp, high-affinity binding: −159 cal/mol/°C
  ΔCp, low-affinity binding: −898 cal/mol/°C
[2]
  binding to R632A-HMT protein: not detected
HCN2 channel
  Hill coefficient: ~1
HCN2 channel; read-out: EC50 determined by the Hill equation
  EC50: ~100 nM
D634A HCN2 C-terminus; [4]
  n: 0.26 ± 0.03
D634A HCN2 C-terminus; [5]
  n: 0.81 ± 0.03
I636A HCN2 C-terminus; [4]
  n: 0.36 ± 0.01
I636A HCN2 C-terminus; [5]
  n: 0.60 ± 0.03
I636D HCN2 C-terminus; [4]
  n: 0.56 ± 0.07
I636D HCN2 C-terminus; [5]
  n: 0.82 ± 0.02
R591A HCN2 C-terminus; [4]
  n: 0.35 ± 0.02
R591A HCN2 C-terminus; [5]
  n: 0.70 ± 0.09
L633A HCN2 C-terminus; [4]
  n: 0.41 ± 0.02
L633A HCN2 C-terminus; [5]
  n: 0.69 ± 0.05
D631A HCN2 C-terminus; [4]
  n: 0.21 ± 0.02
D631A HCN2 C-terminus; [5]
  n: 0.56 ± 0.04

## cGMP
I630A HCN2 C-terminus; high-affinity event
  Kd: 0.49 ± 0.11 µM
I630A HCN2 C-terminus; low-affinity event
  Kd: 7.78 ± 0.31 µM
I630A HCN2 C-terminus; [4]
  n: 0.24 ± 0.05
I630A HCN2 C-terminus; [5]
  n: 0.44 ± 0.05
K638A HCN2 C-terminus; [7]
  Kd: 14.7 ± 2.04 µM
K638A HCN2 C-terminus; [8]
  n: 0.47 ± 0.09
T592A HCN2 C-terminus; [9]
  Kd: 184 ± 2.69 µM
T592A HCN2 C-terminus; [8]
  n: 0.20 ± 0.03
[1]; [4]
  n: 0.21 ± 0.01
[1]; [5]
  n: 0.27 ± 0.01
[1]; found here
  fold difference between low- and high-affinity binding: 3 fold
[1]; wild-type HCN2 C-terminus
  increase of the high-affinity Kd compared with cAMP binding: threefold
  increase of the low-affinity Kd compared with cAMP binding: ~3.4 fold
[2]
  binding to R632A-HMT protein: not detected
[3]
  fold difference between low- and high-affinity binding: 2.3 fold
D634A HCN2 C-terminus; high-affinity event
  Kd: 0.54 ± 0.1 µM
D634A HCN2 C-terminus; low-affinity event
  Kd: 8.04 ± 1.32 µM
D634A HCN2 C-terminus; [4]
  n: 0.23 ± 0.04
D634A HCN2 C-terminus; [5]
  n: 0.87 ± 0.14
I636A HCN2 C-terminus; [10]
  Kd: 0.24 ± 0.02 µM
I636A HCN2 C-terminus; [11]
  Kd: 3.23 ± 0.15 µM
I636A HCN2 C-terminus; [12]
  Kd: 0.24 µM
I636A HCN2 C-terminus; [13]
  Kd: 3.23 µM
I636A HCN2 C-terminus; [14]
  Kd: 3.23 µM
I636A HCN2 C-terminus; [15]
  Kd: 3.23 µM
I636A HCN2 C-terminus; [4]
  n: 0.23 ± 0.01
I636A HCN2 C-terminus; [5]
  n: 0.44 ± 0.02
R635A HCN2 C-terminus
  n: 0.67 ± 0.09
I636D HCN2 C-terminus; [10]
  Kd: 210 ± 70 nM
I636D HCN2 C-terminus; [11]
  Kd: 1760 ± 510 nM
I636D HCN2 C-terminus; [12]
  Kd: 210 nM
I636D HCN2 C-terminus; [13]
  Kd: 1760 nM
I636D HCN2 C-terminus; [14]
  Kd: 1760 nM
I636D HCN2 C-terminus; [15]
  Kd: 1760 nM
I636D HCN2 C-terminus; [4]
  n: 0.18 ± 0.04
I636D HCN2 C-terminus; [5]
  n: 0.56 ± 0.08
R591A HCN2 C-terminus; [9]
  Kd: 322 ± 26.7 µM
R591A HCN2 C-terminus; [8]
  n: 2.15E-5 ± 9.20E-6
L633A HCN2 C-terminus; [7]
  Kd: 16.5 ± 3.2 µM
L633A HCN2 C-terminus; [8]
  n: 0.74 ± 0.09
D631A HCN2 C-terminus; high-affinity event
  Kd: 210 ± 60 nM
D631A HCN2 C-terminus; low-affinity event
  Kd: 4780 ± 880 nM
D631A HCN2 C-terminus; [4]
  n: 0.20 ± 0.03
D631A HCN2 C-terminus; [5]
  n: 0.63 ± 0.09

Reference: article PMC6785730 (The Journal of General Physiology, 2019)
